As usually defined, the Papp A→B is how fast a substance crosses the layer from the apical side.

Calls of active or inactive are those of the source. The calls are words filed in the database; no cut-off is given here. Starred links: 1 amine or outer side, 2 acyl side, 3 side chain; linkers in the order of their positions; H or OH if unused. Non-standard residues stand in square brackets, D forms with d. Residues, ends and D or L forms follow the SMILES beside them. *: point of attachment. X3 = C[C@H](O)CN(N[*:1])C(=O)NN(CCCCN)C(=O)[*:2]; X2 = CC(C)CN(NC(=O)N(C)N[*:1])C(=O)[*:2]; X1 = C[C@H](O)CN(N)C(=O)NN(CCCCN)C(=O)*

For series [1], the target named is Amyloid-beta precursor protein (Homo sapiens) (UniProt P05067). The series is described as follows: Inhibition of Amyloid beta (1 to 42) (unknown origin) aggregation assessed as reduction in experimental fluorescence platea at 10 to 1 ratio of compound to amyloid beta (1 to 42) incubated for 48 hrs fluorescence-detected ThT-binding assay. More on the design: scale not given: the % may be the effect or the level left.
Sequence of Amyloid-beta precursor protein (Homo sapiens) (P05067 whole entry): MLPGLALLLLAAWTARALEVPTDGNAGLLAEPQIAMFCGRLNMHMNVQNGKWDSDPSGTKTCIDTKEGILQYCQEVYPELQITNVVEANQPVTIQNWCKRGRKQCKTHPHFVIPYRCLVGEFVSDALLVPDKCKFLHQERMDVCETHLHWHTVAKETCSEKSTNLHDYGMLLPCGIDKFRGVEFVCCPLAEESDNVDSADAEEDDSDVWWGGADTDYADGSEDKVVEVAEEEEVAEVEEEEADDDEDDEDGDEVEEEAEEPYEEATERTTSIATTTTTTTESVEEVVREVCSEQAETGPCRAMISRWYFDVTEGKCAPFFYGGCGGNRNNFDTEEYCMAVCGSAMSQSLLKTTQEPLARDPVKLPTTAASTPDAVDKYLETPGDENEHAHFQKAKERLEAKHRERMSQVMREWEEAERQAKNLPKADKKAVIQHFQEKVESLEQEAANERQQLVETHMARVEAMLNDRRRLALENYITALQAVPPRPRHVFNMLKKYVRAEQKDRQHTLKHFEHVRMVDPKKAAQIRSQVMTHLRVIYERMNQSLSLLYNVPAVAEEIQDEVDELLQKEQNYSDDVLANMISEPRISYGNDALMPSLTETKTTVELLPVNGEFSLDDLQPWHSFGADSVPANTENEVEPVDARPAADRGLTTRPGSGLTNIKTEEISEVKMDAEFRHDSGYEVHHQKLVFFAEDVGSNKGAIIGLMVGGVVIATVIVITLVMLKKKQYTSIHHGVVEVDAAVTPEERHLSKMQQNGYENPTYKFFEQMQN

The target is the same in series [2]. The series is described as follows: Inhibition of Amyloid beta (1 to 42) (unknown origin) aggregation assessed as extension of time of the half aggregation at 10 to 1 ratio of compound to amyloid beta (1 to 42) incubated for 48 hrs fluorescence-detected ThT-binding assay. Details: scale not given: the % may be the effect or the level left.
Series [3] addresses T1, Islet amyloid polypeptide (Homo sapiens) (UniProt P10997).
T1 sequence (whole entry): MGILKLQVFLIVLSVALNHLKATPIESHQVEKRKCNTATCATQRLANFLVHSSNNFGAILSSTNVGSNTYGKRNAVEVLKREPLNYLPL
Put plainly: Inhibition of hIAPP aggregation assessed as ThT fluorescence intensity at 10 to 1 ratio of compound to hIAPP by ThT fluorescence spectroscopy.

A short description of series [4]: Cytotoxicity against rat brain endothelial cells assessed as viability at 1 to 100 ug/ml measured after 1 hr by MTT assay. It counts as toxicity, cell-based. Conditions: endothelial cell, dose 1-100 µg/ml. A general note: Formazan colour is commonly taken as a measure of viable cells.
The species entered for the next series is Homo sapiens. The series is described as follows: Inhibition of Amyloid beta (1 to 28) (unknown origin) fibril formation assessed as ratio of alpha-helical to beta strand at 125 uM measured upto 5 hrs by CD spectra analysis (reference value: 0.39). Summed up: (§1)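 CD at 25 °C, 195–250 nm, 0.1 cm cell, 50 nm/min, 0.1 nm resolution, five scans averaged. Aβ1-42 or Aβ1-28 at 25 μM with inhibitor at 125 μM, spectra taken at time points up to 5 h. Buffer or inhibitor spectrum subtracted, then smoothing. Secondary structure from 200–250 nm by BeStSel deconvolution.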

Series [5] can be described thus: Apparent permeability of the compound in apical to basolateral side in rat blood-brain barrier model at 5 uM. It counts as ADME, tissue-based. Particulars: not told. Summed up:
(§2)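 Rat in vitro BBB model; peptide applied at 5 or 10 μM, co-incubated with Lucifer yellow as integrity standard, solutions in low-binding tubes. Transport measured apical-to-basal and basal-to-apical, in triplicate. Apical and basal samples quantified by LC-MS/MS to give apparent permeability (Papp).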

Series [6] can be described thus: Plasma stability in human plasma assessed as degraded peptide at 1 uM measured after 2 hrs by UPLC-MS/MS analysis. It counts as ADME, cell-free. In outline: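 Compound at 1 μM in human plasma at 37 °C, duplicate. Sampled at 0, 15, 30, 45, 60 and 120 min. Analysed by reversed-phase UPLC, C18 at 40 °C, 4 min gradient of 0.1% formic acid in water/acetonitrile.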

Series [7] deals with Amyloid-beta precursor protein (Homo sapiens) (UniProt P05067). Put plainly: Inhibition of Amyloid beta (1 to 42) (unknown origin) fibril formation assessed as decrease in parallel beta sheet content at 125 uM measured upto 5 hrs by CD analysis. In outline:
as §1

The nature of series [8]: Apparent permeability of the compound in apical to basolateral side in rat blood-brain barrier model at 10 uM. It counts as ADME, tissue-based. Particulars: not told. In outline:
as §2

Series [9] has as its target Amyloid-beta precursor protein (Homo sapiens) (UniProt P05067). Put plainly: Inhibition of Amyloid beta (1 to 42) (unknown origin) fibril formation assessed as decrease in factor of rate constants of secondary nucleation(k2)/elongation(K+) at 10 to 1 ratio of compound to amyloid beta (1 to 42) incubated for 48 hrs ThT assay.
Series [10] shares this target. The series is described as follows: Inhibition of Amyloid beta (1 to 42) (unknown origin) fibril formation assessed as decrease in factor of rate constants of secondary nucleation(k2)/elongation(K+) at 1 to 1 ratio of compound to amyloid beta (1 to 42) incubated for 48 hrs ThT assay.

For `CC(=O)NN(C[C@H](C)O)C(=O)NN(CCCCN)C(=O)N[C@@H](CO)C(=O)N[C@@H](Cc1ccc(O)cc1)C(=O)N[C@@H](Cc1c[nH]c2ccccc12)C(=O)N[C@@H](CCCCN)C(=O)N[C@@H](C)C(=O)N[C@@H](CC(C)C)C(=O)NCC(N)=O` (Ac-[X3]SYWKALG-NH2), the Activity in [1] is 36%; in series [2] it was 107%.
For `CC(=O)N[C@H](C(=O)N[C@@H](CCCCN)C(=O)N[C@@H](CO)C(=O)N[C@@H](Cc1ccc(O)cc1)C(=O)N[C@@H](Cc1c[nH]c2ccccc12)C(=O)N[C@@H](CCCCN)C(=O)NN(C)C(=O)NN(CC(C)C)C(=O)NCC(N)=O)[C@@H](C)O` (Ac-TKSYWK[X2]G-NH2), in that order: 30% and 59%.
With `CC(=O)N[C@H](C(=O)N[C@@H](CCCCN)C(=O)N[C@@H](CO)C(=O)NN(Cc1ccc(O)cc1)C(=O)NN(CCc1c[nH]c2ccccc12)C(=O)N[C@@H](CCCCN)C(=O)N[C@@H](C)C(=O)N[C@@H](CC(C)C)C(=O)NCC(N)=O)[C@@H](C)O`, the Activity is 56% in [1] and 102% in series [2].
For the compound `CC(=O)NN(C[C@H](C)O)C(=O)NN(CCCCN)C(=O)N[C@@H](CO)C(=O)N[C@@H](Cc1ccc(O)cc1)C(=O)N[C@@H](Cc1c[nH]c2ccccc12)C(=O)N[C@@H](CCCCN)C(=O)NN(C)C(=O)NN(CC(C)C)C(=O)NCC(N)=O` (Ac-[X3]SYWK[X2]G-NH2), the Activity in series [1] is 41%; in series [2], 30%. Besides, in series [3], the inhibition result was “inactive”.
Consider `CC(=O)NN(C[C@H](C)O)C(=O)NN(CCCCN)C(=O)N[C@@H](CO)C(=O)NN(Cc1ccc(O)cc1)C(=O)NN(CCc1c[nH]c2ccccc12)C(=O)N[C@@H](CCCCN)C(=O)N[C@@H](C)C(=O)N[C@@H](CC(C)C)C(=O)NCC(N)=O`, for which the values for the Activity in series [1] and in series [2] were 62% and 72%, respectively.
As to `CC(=O)N[C@H](C(=O)N[C@@H](CCCCN)C(=O)N[C@@H](CO)C(=O)NN(Cc1ccc(O)cc1)C(=O)NN(CCc1c[nH]c2ccccc12)C(=O)N[C@@H](CCCCN)C(=O)NN(C)C(=O)NN(CC(C)C)C(=O)NCC(N)=O)[C@@H](C)O`, the Activity stood at 55% in series [1] and 34% in series [2].
For `CC(C)CN(NC(=O)N(C)NC(=O)[C@H](CCCCN)NC(=O)[C@H](Cc1c[nH]c2ccccc12)NC(=O)[C@H](Cc1ccc(O)cc1)NC(=O)[C@H](CO)NC(=O)[C@H](CCCCN)NC(=O)[C@@H](N)[C@@H](C)O)C(=O)NCC(N)=O` (H-TKSYWK[X2]G-NH2), in that order: 60% and 36%.
In the case of `CC(C)CN(NC(=O)N(C)NC(=O)[C@H](CCCCN)NC(=O)[C@H](Cc1c[nH]c2ccccc12)NC(=O)[C@H](Cc1ccc(O)cc1)NC(=O)[C@H](CO)NC(=O)N(CCCCN)NC(=O)N(N)C[C@H](C)O)C(=O)NCC(N)=O` (X1-SYWK[X2]G-NH2), the Activity was 57% in series [1], “Non-Toxic” in [4] and 254% in series [2]. Also, the Ratio in the series listed under Homo sapiens came to 2.16; in series [9], 1e+09; in series [10], 10. Moreover, in series [5], the Papp A→B at 5 µM was determined as 0.839 ×10⁻⁶ cm/s. Besides, the metabolised at 2 h, 1 µM in series [6] is 6%. Moreover, in series [7], the inhibition result was “Active”. In addition, the apparent permeability from apical to basolateral (Papp A→B) at 10 µM in series [8] was found to be 0.677 ×10⁻⁶ cm/s. Moreover, the inhibition entry in series [3] is “inactive”.
On to `CC(=O)NN(C[C@H](C)O)C(=O)NN(CCCCN)C(=O)N[C@@H](CO)C(=O)NN(Cc1ccc(O)cc1)C(=O)NN(CCc1c[nH]c2ccccc12)C(=O)N[C@@H](CCCCN)C(=O)NN(C)C(=O)NN(CC(C)C)C(=O)NCC(N)=O`, for which the Activity in series [1] turned out to be 41%; in [2], 42%.
As for H-TKSYWKALG-NH2, the figures for the Activity in [1] and in series [2] were 59% and 209%, respectively. Also, the Ratio turned out to be 0.66 in the series filed under Homo sapiens and 100 in series [9]. Besides, the metabolised at 2 h, 1 µM in series [6] was determined as 99%. Also, the inhibition result in [7] was “Active”. Further, the inhibition entry in [3] and in series [10] was “inactive” in each case.
Consider `CC(C)C[C@H](NC(=O)[C@H](C)NC(=O)[C@H](CCCCN)NC(=O)[C@H](Cc1c[nH]c2ccccc12)NC(=O)[C@H](Cc1ccc(O)cc1)NC(=O)[C@H](CO)NC(=O)N(CCCCN)NC(=O)N(N)C[C@H](C)O)C(=O)NCC(N)=O` (X1-SYWKALG-NH2), for which the Activity came out at 54% in series [1] and 193% in series [2]. The inhibition result in series [3] was “inactive”.

The values above are taken from ChEMBL document CHEMBL5321288, “Proteolytically Stable Diaza-Peptide Foldamers Mimic Helical Hot Spots of Protein-Protein Interactions and Act as Natural Chaperones” (J Med Chem, 2023).
